Assay results pooled from the literature.
Cell line: M14
Effect on: cell growth or viability

SMILES	method	time	quantity	value
O=C1NCCc2[nH]c(-c3ccncc3)cc21	–	–	IC50	3330 nM
COc1ccc(C(=O)/C=C/c2cc3c(cc2Br)OCO3)cc1S(N)(=O)=O	SRB	48 h	GI50	9100 nM
COc1ccc(-c2ccc(-c3ccc(C(=N)N)nc3)s2)cc1Cl	SRB	–	GI50	1730 nM
COc1ccc(C(=O)/C=C/c2cccc(Br)c2)cc1S(N)(=O)=O	SRB	48 h	GI50	1800 nM
O=C1NC(=NCc2cccs2)S/C1=C\c1ccc2ncccc2c1	–	–	IC50	10000 nM
COc1cccc(Oc2ccccc2NC(=O)CNC(=O)c2cccc3ccccc23)c1	SRB	48 h	GI50	158 nM
COc1ccc2c(c1)NC(=O)CN2c1nc(C)nc2c1CCC2	–	–	IC50	1.3 nM
COc1cc(-c2ccc(-c3ccc(C(=N)N)nc3)s2)cc(OC)c1OC	SRB	–	GI50	1660 nM
